Screening data from PubChem.
14-3-3 Bad PPI – disrupts binding of bovine 14-3-3 zeta to phospho-Bad peptide; TR-FRET 14-3-3zeta/Dy647-pBad peptide displacement, 1 h; inhibition, % at 21.7 µM; 220,000 compounds, 0.71% hits; AID 781;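 active means inhibition above about 70%, limit read from the data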;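 further: 0% = full 14-3-3 plus peptide FRET controls and 100% = background without 14-3-3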
EBV gp42 inh – blocks Epstein-Barr virus glycoprotein 42 binding | inhibition, % (tested at 21.74 µM) | Fluorescence polarization binding assay, mP read-out | AID 1085 | 220,000 compounds, 0.42% hits | Q1HVG2
eIF4E 4G PPI – eIF4E/eIF4G interaction inhibition in translation initiation; TR-FRET eIF4E-eIF4GI(517-606) binding, 2 h; 220,000 compounds, 0.37% hits; inhibition, % at 21.7 µM; P63073+Q04637;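 active means inhibition above about 30%, limit read from the data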;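 further: 0% = full FRET control wells and 100% = background wells lacking eIF4GI fragment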
RBBP9 inh – human RBBP9 hydrolase inhibition; O75884; recombinant RBBP9, FP-Rh probe fluorescence polarization; inhibition, % at 7.94 µM; 220,000 compounds, 0.2% hits; AID 1515;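 active means inhibition above the campaign mean of all tested compounds plus 3 SD, cut at about 14% in these data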;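 further: plate controls were DMSO wells with RBBP9 for no effect and wells lacking RBBP9 protein for full effect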
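system = RBBP9 protein | input = RBBP9 at 2.5 µM in dispensed solution, before mixing | measured by = fluorescence polarization (mP), excitation 525 nm, emission 598 nm | incubation = enzyme-compound preincubation 30 min, then probe labeling 45 min, 25 °C | buffer or medium = Tris-NaCl-Pluronic buffer, pH 8.0 | compound = single dose 7.94 µM | also added = FP-Rh probe, 375 nM dispensing solution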
PKD1 kinase inh – blocks activity of human protein kinase D1; Q15139; PKD1 kinase fluorescence polarization assay; inhibition, % (test concentration not listed); 200,000 compounds, 0.056% hits
PKD FP artifact – interferes with fluorescence polarization in PKD inhibitor counter-screen; shares compounds with PKD1 kinase inh; PKD1 FP assay interference counter-screen; inhibition, % at 10 µM; 85 tested, under 10 active; AID 1315; call rule not given here
An asterisk follows results filed as active; i = inactive; · = no result shown; + = active, no number; [ ] = remark or other dose. This is a sample that favours compounds with a hit; in the whole collection about 1.6% have one here. Unless noted, no stated cut-off is given here; in the data, active means inhibition above about 50%; inactive means the rest.

SMILES	14-3-3 Bad PPI	EBV gp42 inh	eIF4E 4G PPI	RBBP9 inh	PKD1 kinase inh	others
Cc1nnc2n1NC(c1ccc(Cl)cc1)C(C(=O)N(C)C1CCCCC1)S2 (stereo unspecified)	127.4*[fluorescence artefact?]	0.0	-1.4	-1.9	6.4
CCOC(=O)C1(C(=O)OCC)C(c2ccccc2)CC(O)N1C(C)=O (stereo unspecified)	91.7*	-17.6	2.8	-8.3	0.4
CCN(CC)c1ccc(NC(=O)COc2ccccc2C#N)cc1S(=O)(=O)Nc1ccc(OC)cc1	5.3	-17.2	5.0	-20.0	58.4*	PKD FP artifact=-11.0
CN(c1ccccc1)S(=O)(=O)c1cccc(NC(=O)CC(C)(C)C)c1	7.9	-5.0	15.5	-5.2	-10.5
Cc1ccc(C)c(C(=O)NC(C)CCc2ccccc2)c1 (stereo unspecified)	1.1	-11.9	-3.7	-14.0	-5.9
Cc1n[nH]c(=S)n1/N=C/c1ccc(-c2ccccc2[N+](=O)[O-])o1	-4.7	-20.4	0.7	-1.0	5.5
Cc1cc(NCCCN)nc(-c2ccccc2O)n1	-5.9	-5.9	0.5	0.9	113.7*	PKD FP artifact=-17.7
CN(C)S(=O)(=O)c1ccc(NC(=O)CN2CCCc3ccccc32)cc1	-17.4	-20.1	1.7	1.2	2.7
Cc1c(NC(=O)OCCNC(=O)Nc2ccccc2)sc(=S)n1C	-4.8	6.8	8.4	-9.9	-0.2
Cc1ccc2cc(C)c3nnc(SCC(=O)Nc4nc5c(s4)CCCC5)n3c2c1	5.5	-23.0	4.4	-4.6	-1.2
CC(C)CCN1CN(S(=O)(=O)c2cccs2)c2nc3ccccc3nc21	-12.2	-17.7	-8.3	-3.5	95.3*	PKD FP artifact=-10.9
CC(C)(C)C(=O)OCc1nc(-c2ccc(C(F)(F)F)cc2)cs1	-5.0	-3.1	-3.2	-2.0	·
Clc1cc(Br)ccc1OCCCn1ccnc1	-15.2	-7.9	-0.1	-6.0	-2.0
Cc1sc(NC(=O)c2cc(-c3ccc(Cl)cc3)nc3ccccc23)c(C(N)=O)c1C	79.5*	-25.7	-18.8	9.3	16.5
CN(C)c1ccc(/C=N/NC(=O)c2ccccn2)cc1	-3.5	-22.7	4.7	-4.0	·
CN1CCN(c2ccccc2NC(=O)c2ccc(-c3cccc([N+](=O)[O-])c3)o2)CC1	2.2	-11.0	3.1	-10.5	51.8*	PKD FP artifact=-19.3
O=S(=O)(Nc1ccc2c(c1)OCCO2)c1cccc2cccnc12	0.7	99.4*	-2.5	-5.5	-18.9
Cc1nn(C)c(C)c1N1C(=O)c2cccc3c(N)ccc(c23)C1=O	-2.7	168.9*	0.0	-0.2	66.7*	PKD FP artifact=43.4
Oc1ccc(-c2[nH]ncc2-c2ccc(Cl)cc2)c(O)c1	-0.5	-24.2	8.7	-9.8	-6.4
CCC1=NN2C(=N)/C(=C\c3ccc(OCc4cc(=O)n5nc(CC)sc5n4)c(OC)c3)C(=O)N=C2S1	4.2	62.9*	21.5	-4.4	6.4
c1ccc2sc(N3CCCN(Cc4nc(-c5cnccn5)no4)CC3)nc2c1	-4.8	-2.1	-2.8	-8.1	-4.6
COc1ccc(/C=N/NC(=O)c2ccc(CN3c4cccc5cccc(c45)S3(=O)=O)cc2)cc1	11.8	-17.4	-2.0	-12.7	-0.3
CCC1=NNc2cccc3c(OC)ccc1c23	-12.4	-0.7	5.5	3.5	98.6*	PKD FP artifact=-4.4
COc1cccc(N/C(SCc2cccc([N+](=O)[O-])c2)=C(/C#N)C(N)=O)c1	-21.0	-3.0	-4.1	0.5	0.0
O=C(O)C1CCN(c2ncccn2)CC1	-3.1	-5.2	-0.8	-6.9	90.0*	PKD FP artifact=-6.5
SMILES	14-3-3 Bad PPI	EBV gp42 inh	eIF4E 4G PPI	RBBP9 inh	PKD1 kinase inh	others
CCOC(=O)N1CCC(N2CCN(S(=O)(=O)CC)CC2)CC1	71.8*	7.4	-5.7	-7.8	92.8*	PKD FP artifact=-11.2
C#CCn1cc(C=C2C(=O)c3ccccc3C2=O)c2ccccc21	i	94.7*	-465.4	3.0	2.5
COc1ccc([N+](=O)[O-])cc1N(CC(=O)N1CCCCC1)S(C)(=O)=O	15.7	9.6	13.6	-5.1	-0.7
Cc1cc2nc3c(=O)n(C4CCCCC4)c(=O)[nH]c3nc2cc1N	3.8	141.5*	5.8	-2.2	56.5*	PKD FP artifact=22.4
CC(OC(=O)c1ccc(NS(=O)(=O)c2cccs2)cc1)C(=O)N(C)C1CCCCC1 (stereo unspecified)	3.7	-0.9	2.9	-9.1	50.9*	PKD FP artifact=-9.1
O=C(NC1CCCCC1)C1CCN(S(=O)(=O)N2CCCCCC2)CC1	-6.4	-13.6	-4.3	-6.1	-0.8
Cc1ccc(NC(=O)CNc2ccc(Cl)cc2F)cc1	4.4	-2.8	-3.4	-7.1	86.1*	PKD FP artifact=-15.7
Cc1ccc(NC(=O)CSc2nnc(-c3n[nH]c4ccccc34)n2-c2ccccc2)c(C)c1	2.1	-8.9	0.3	-9.1	6.9
COc1ccccc1Nc1nc(N)nc(CSC(=S)N2CCCCC2)n1	-2.6	-6.4	-5.9	-0.9	·
CC(=O)NC1C(Oc2ccccc2C)OC2COC(c3ccco3)OC2C1O (stereo unspecified)	6.5	-6.3	3.1	-7.0	-8.8
CCN(CC)C(=O)CC(c1cc(OC)c(OC)c(OC)c1)c1c(OC)cc(OC)c2ccc(=O)oc12 (stereo unspecified)	0.3	-22.1	-3.1	·	·
CC(NC(=O)Cc1cccc(C(F)(F)F)c1)c1ccc(F)cc1 (stereo unspecified)	2.8	-16.9	0.6	3.0	7.7
O=C(CSc1n[nH]c(=O)[nH]c1=O)Nc1ccc2c(c1)C(=O)c1ccccc1C2=O	45.8	63.6*	18.0	-7.7	·
Cc1ccc(OCCn2c(C3CC(=O)N(Cc4ccccc4)C3)nc3ccccc32)cc1 (stereo unspecified)	3.3	72.9*	1.2	-9.0	-11.6
Cc1[nH]nc2c1-c1nc3ccccc3nc1C(C)(C)C2	27.2	-8.1	14.2	-4.4	57.8*	PKD FP artifact=-0.8
Cc1occc1C(=O)NC(C)CCc1ccccc1 (stereo unspecified)	-6.5	-9.9	3.4	-0.1	119.0*	PKD FP artifact=-3.5
CS(=O)(=O)N1CCN(c2ccc(NC(=O)c3ccc(Br)o3)cc2)CC1	-14.0	-0.2	-3.5	0.5	90.8*	PKD FP artifact=-16.2
c1ccc2[nH]c(SCc3cn4cccnc4n3)nc2c1	1.5	-4.0	-0.1	-3.1	2.4
CCNS(=O)(=O)c1ccc2c(c1)n(C)c(=O)n2C	-8.0	0.2	1.9	-8.9	-2.9
Cc1cc(Nc2cccc(F)c2)nc(NCc2ccccc2)n1	1.4	21.4	2.8	-5.6	55.5*	PKD FP artifact=-11.1
Cn1c(=O)oc2cc(S(=O)(=O)N3CCN(Cc4ccc5c(c4)OCO5)CC3)ccc21	8.6	-5.4	-0.1	-1.7	79.8*	PKD FP artifact=-11.3
O=C1Cc2ccccc2C(c2ccccc2)N1 (stereo unspecified)	79.2*	-6.3	-1.4	-10.5	9.8
CCOC(=O)N1CC=C2C(C#N)=C(N)C(C#N)(C#N)[C@H](c3cccs3)C2C1 (stereo partly specified)	-16.1	-6.5	1.5	0.3	0.4
Cc1c(C(=O)NCc2cccnc2)sc2nc(-c3ccc(F)cc3)cn12	12.2	-21.5	-1.1	-0.2	54.5*	PKD FP artifact=-8.4
CCOC(=O)N1CCC2(CC1)C(C#N)=C(N)Oc1n[nH]c(C)c12	-13.7	4.6	-6.6	-1.7	-4.2
CCn1cc(C(=O)OCC(=O)c2cc(C)n(-c3ccc(OC(F)F)cc3)c2C)c(=O)c2ccc(C)nc21	-6.1	-23.9	44.9*[fluorescence artefact?]	-5.8	-1.9
NCC(=O)Nc1ccc(Cl)cc1C(=O)c1ccc[nH]1	0.6	-13.6	6.4	-14.9	·
Clc1ccc(OCc2nnc(-c3ccccc3Br)o2)cc1	1.4	0.7	-8.8	1.5	-12.7
COc1ccccc1/C=C1\SC(=S)N(CCC(=O)NC2=NCCS2)C1=O	4.4	-72.1	3.7	-0.8	51.6*	PKD FP artifact=-22.4
O=C(NCCOC(=O)c1ccc(C(=O)OCCNC(=O)c2cccnc2)s1)c1cccnc1	-4.2	-7.2	-5.4	6.5	104.7*	PKD FP artifact=-24.6
